Converted amounts (≈) assume the structure as drawn. The source made the active and inactive calls. The calls are words filed in the database; no cut-off is given here.
Experiments:
Candida albicans [1] = test: Synergistic antibiofilm activity against Candida albicans ATCC 24433 assessed as fractional inhibition concentration index after 24 hrs in presence of fluconazole checkerboard assay; type: functional
Procedure, shortened: (§1)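 Preformed biofilms (1.0 × 10^6 cfu/mL in RPMI-1640/MOPS, 37 °C, 24 h) treated 24 h at 37 °C in a checkerboard: compounds 160 to 5 μg/mL, fluconazole 500 to 8 μg/mL. Read by 0.5 mg/mL XTT for 2 h at 490 nm, ≥80% reduction as endpoint; FICI calculated.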

U2OS = test: Cytotoxicity against human U2OS cells by MTT assay; type: cell-based
Procedure, shortened: (§2)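 MTT assay with cisplatin as positive control.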

Candida albicans [2] = test: Synergistic antibiofilm activity against Candida albicans ATCC 24433 assessed as fractional inhibition concentration ratio after 24 hrs in presence of fluconazole by checkerboard assay; type: functional; procedure, shortened: as §1
Candida albicans [3] = test: Antibiofilm activity against Candida albicans ATCC 24433 after 24 hrs in presence of fluconazole by XTT-based colorimetric assay; type: functional; conditions: ATCC 24433, 24 h; procedure, shortened: as §1
HepG2 = test: Cytotoxicity against human HepG2 cells by MTT assay; type: cell-based; procedure, shortened: as §2
Candida albicans [4] = test: Antibiofilm activity against Candida albicans ATCC 24433 after 24 hrs by XTT-based colorimetric assay; type: functional; conditions: ATCC 24433, 24 h
Procedure, shortened: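 XTT assay: YPD overnight culture, PBS-washed, 1.0 × 10^6 cfu/mL in RPMI-1640/MOPS; biofilms formed at 37 °C for 24 h, washed, then treated 24 h at 37 °C; 0.5 mg/mL XTT for 2 h, read at 490 nm. MIC = lowest concentration giving ≥80% reduction in XTT signal.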

MCF7 = test: Cytotoxicity against human MCF7 cells by MTT assay; type: cell-based; procedure, shortened: as §2
Bacillus subtilis = test: Antibacterial activity against Bacillus subtilis ATCC 6633 by broth microdilution method; type: functional
Procedure, shortened: (§3)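 Broth microdilution in 96-well plates; MIC read by comparing OD with the growth control; amoxicillin and streptomycin as positive controls.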

Staphylococcus aureus = test: Antibacterial activity against Staphylococcus aureus ATCC 25923 by broth microdilution method; type: functional; procedure, shortened: as §3
Escherichia coli = test: Antibacterial activity against Escherichia coli ATCC 25922 by broth microdilution method; type: functional; procedure, shortened: as §3
Pseudomonas aeruginosa = test: Antibacterial activity against Pseudomonas aeruginosa ATCC 9027 by broth microdilution method; type: functional; procedure, shortened: as §3
Candida albicans [5] = test: Antifungal activity against Candida albicans ATCC 24433 assessed as synergistic growth inhibition after 24 hrs in presence of fluconazole by broth microdilution assay; type: functional; conditions: ATCC 24433, 24 h
Procedure, shortened: (§4)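 Checkerboard in RPMI-1640/MOPS, inoculum 1.0 × 10^4 cfu/mL, 35 °C, 24 h, OD 595 nm. Compound 25 to 0.8 μg/mL against fluconazole 4.0 to 0.0078 μg/mL. MIC = concentrations giving ≥80% growth reduction. FICI ≤ 0.5 counts as synergy; values compared at fluconazole 0.031 μg/mL.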

Candida albicans [6] = test: Antifungal activity against Candida albicans ATCC 24433 assessed as fractional inhibition concentration index in presence of fluconazole by checkerboard assay; type: functional; procedure, shortened: as §4
Candida albicans [7] = test: Antifungal activity against Candida albicans ATCC 24433 assessed as growth inhibition after 24 hrs by broth microdilution assay; type: functional; conditions: ATCC 24433, 24 h
Procedure, shortened: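 Broth microdilution: 24-h colonies suspended in 0.85% saline, diluted in RPMI-1640 with MOPS to 1.0 × 10^4 cfu/mL final, mixed 1:1 with sample; 35 °C, 24 h; OD 595 nm. MIC = lowest concentration giving 80% growth reduction. Fluconazole positive control; SD from three independent experiments.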

Candida albicans [8] = test: Antifungal activity against Candida albicans ATCC 24433 assessed as fractional inhibition concentration ratio in presence of fluconazole by checkerboard assay; type: functional; procedure, shortened: as §4
Candida albicans [9] = test: Potentiation of antifungal activity of fluconazole against Candida albicans ATCC 24433 by checkerboard assay; type: functional; procedure, shortened: as §4
Candida albicans [10] = test: Synergistic antibiofilm activity against Candida albicans ATCC 24433 assessed as reduction in biofilm formation at 40 to 80 ug/ml in presence of 63 ug/ml fluconazole by scanning electron microscopic analysis; type: functional, organism-based
Procedure, shortened: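 Biofilms grown 24 h at 37 °C on poly-L-lysine-treated glass coverslips from 1.0 × 10^6 cfu/mL, washed, then exposed 24 h to compound plus fluconazole; fixed in 2.5% glutaraldehyde (0.2 M PBS, pH 7.2) and 1% osmium, ethanol-dehydrated, critical-point dried, gold-coated; SEM at 10 kV.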

| SMILES | fractional inhibitory concentration index (FICI) (Candida albicans [1]) | Activity (U2OS) | Ratio (Candida albicans [2]) | MIC80 (Candida albicans [3]) | Activity (HepG2) | MIC80 (Candida albicans [4]) | Activity (MCF7) | MIC (Bacillus subtilis) | MIC (Staphylococcus aureus) | MIC (Escherichia coli) | MIC (Pseudomonas aeruginosa) | MIC80 (Candida albicans [5]) | fractional inhibitory concentration index (FICI) (Candida albicans [6]) | MIC80 (Candida albicans [7]) | Ratio (Candida albicans [8]) | MIC (Candida albicans [5]) | fold change (FC) (Candida albicans [9]) | Activity (Candida albicans [10]) |
| --- | --- | --- | --- | --- | --- | --- | --- | --- | --- | --- | --- | --- | --- | --- | --- | --- | --- | --- |
| C=C(C)[C@@H]1C[C@H](O)[C@@]2(C)OC3=C(C[C@@H]12)C(=O)[C@](O)(CO)C[C@@H]3O | <0.46 | Non-toxic | <0.4 | 80 µg/mL | Non-toxic | > 200 µg/mL | Non-toxic | – | – | – | – | – | – | – | – | – | – | – |
| C=C(C)[C@@H]1CC[C@@]2(C)OC3=C(C[C@@H]12)C(=O)[C@]1(O)CO[C@H]3C1 | – | Non-toxic | – | – | Non-toxic | > 200 µg/mL | Non-toxic | > 100 µg/mL | > 100 µg/mL | > 100 µg/mL | 25.5 µg/mL (≈ 87.8 µM) | – | – | – | – | – | – | – |
| CC1(C)S[C@@H]2[C@H](NC(=O)[C@H](N)c3ccc(O)cc3)C(=O)N2[C@H]1C(=O)O [AMOXICILLIN] | – | – | – | – | – | – | – | 1 µg/mL (≈ 2.74 µM) | 0.8 µg/mL (≈ 2.19 µM) | – | – | – | – | – | – | – | – | – |
| Oc1cccc2c1[C@H](O)[C@@H]1O[C@@H]1C21Oc2cccc3cccc(c23)O1 | <0.34 | Non-toxic | 0.28 | 40 µg/mL | Non-toxic | 145 µg/mL (≈ 434 µM) | Non-toxic | 59.5 µg/mL (≈ 178 µM) | 37.7 µg/mL (≈ 113 µM) | > 100 µg/mL | 45.5 µg/mL (≈ 136 µM) | 6.3 µg/mL | 0.38 | 24.3 µg/mL (≈ 72.7 µM) | 0.26 | – | – | – |
| COC(=O)[C@]1(C(C)C)OC(=O)/C(=C\c2ccc(O)cc2)O1 | – | Non-toxic | – | – | Non-toxic | > 200 µg/mL | Non-toxic | – | – | – | – | – | – | – | – | – | – | – |
| CC(C)[C@H]1OC(=O)[C@H](Cc2ccccc2)N(C)C(=O)[C@@H](C(C)C)OC(=O)[C@H](Cc2ccccc2)N(C)C(=O)[C@@H](C(C)C)OC(=O)[C@H](Cc2ccccc2)N(C)C1=O | <0.31 | – | <0.25 | 40 µg/mL | – | > 200 µg/mL | – | – | – | – | – | – | <0.13 | > 100 µg/mL | <0.013 | 1.3 µg/mL | >16 | – |
| C[C@@]12CC[C@@H]([C@](C)(O)CO)[C@@H]1CC1=C(O2)[C@@H]2C[C@@](O)(CO2)C1=O | <0.31 | Non-toxic | <0.25 | 40 µg/mL | Non-toxic | > 200 µg/mL | Non-toxic | > 100 µg/mL | 79.2 µg/mL (≈ 244 µM) | 78 µg/mL (≈ 240 µM) | > 100 µg/mL | 6.3 µg/mL | 0.23 | 57.3 µg/mL (≈ 177 µM) | 0.11 | – | >16 | Active |
| C=C(C)[C@@H]1CC[C@@]2(C)OC3=C(C[C@@H]12)C(=O)[C@](O)(CO)C[C@@H]3O | – | Non-toxic | – | – | Non-toxic | > 200 µg/mL | Non-toxic | 89.3 µg/mL (≈ 290 µM) | > 100 µg/mL | > 100 µg/mL | > 100 µg/mL | – | – | – | – | – | – | – |
| C=C(C)[C@@H]1C[C@H](O)[C@@]2(C)OC3=C(C[C@@H]12)C(=O)[C@]1(O)CO[C@H]3C1 | <0.46 | Non-toxic | <0.4 | 80 µg/mL | Non-toxic | > 200 µg/mL | Non-toxic | – | – | – | – | – | – | – | – | – | – | – |
| C=C(C)[C@@H]1CC[C@@]2(C)OC3=C(C[C@@H]12)C(=O)[C@@H](OC)C[C@@H]3O | – | Non-toxic | – | – | Non-toxic | > 200 µg/mL | Non-toxic | – | – | – | – | – | – | – | – | – | – | – |
| C=C(C)[C@@H]1CC[C@@]2(C)OC3=C(C[C@@H]12)C(=O)[C@@H]1C[C@@]3(O)CO1 | – | Non-toxic | – | – | Non-toxic | > 200 µg/mL | Non-toxic | – | – | – | – | – | – | – | – | – | – | – |
| CN[C@@H]1[C@H](O[C@H]2[C@H](O[C@H]3[C@H](O)[C@@H](O)[C@H](N=C(N)N)[C@@H](O)[C@@H]3N=C(N)N)O[C@@H](C)[C@]2(O)C=O)O[C@@H](CO)[C@H](O)[C@H]1O [STREPTOMYCIN] | – | – | – | – | – | – | – | – | – | 2.4 µg/mL (≈ 4.13 µM) | 1.7 µg/mL (≈ 2.92 µM) | – | – | – | – | – | – | – |
| C=C(C)[C@@H]1CC[C@@]2(C)OC3=C(C[C@@H]12)C(=O)[C@H](O)C[C@@H]3O | – | Non-toxic | – | – | Non-toxic | > 200 µg/mL | Non-toxic | – | – | – | – | – | – | – | – | – | – | – |
| CC(C)[C@@]1(C(=O)O)OC(=O)/C(=C/c2ccccc2)O1 | <0.16 | Non-toxic | <0.1 | 20 µg/mL | Non-toxic | > 200 µg/mL | Non-toxic | – | – | – | – | 6.3 µg/mL | 0.19 | 87.5 µg/mL (≈ 334 µM) | 0.07 | – | – | – |
| C=C(C)[C@@H]1[C@H](O)C[C@@]2(C)OC3=C(C[C@@H]12)C(=O)[C@]1(O)CO[C@H]3C1 | <0.31 | Non-toxic | <0.25 | 40 µg/mL | Non-toxic | > 200 µg/mL | Non-toxic | 73.5 µg/mL (≈ 240 µM) | 73.6 µg/mL (≈ 240 µM) | 88.3 µg/mL (≈ 288 µM) | 53.2 µg/mL (≈ 174 µM) | 25 µg/mL | <0.38 | > 100 µg/mL | <0.25 | – | >16 | – |
| C[C@](O)(CO)[C@@H]1CC[C@@]2(C)OC3=C(C[C@@H]12)C(=O)[C@]1(O)CO[C@H]3C1 | <0.46 | Non-toxic | <0.4 | 80 µg/mL | Non-toxic | > 200 µg/mL | Non-toxic | – | – | – | – | 25 µg/mL | <0.38 | > 100 µg/mL | <0.25 | – | – | – |
| C=C(C)[C@@H]1CC[C@@]2(C)OC3=C(C[C@@H]12)C(=O)[C@H](OC)C[C@@H]3O | – | Non-toxic | – | – | Non-toxic | > 200 µg/mL | Non-toxic | 37.3 µg/mL (≈ 128 µM) | > 100 µg/mL | > 100 µg/mL | > 100 µg/mL | – | – | – | – | – | – | – |
| C=C(COC(C)=O)[C@@H]1CC[C@@]2(C)OC3=C(C[C@@H]12)C(=O)[C@]1(O)CO[C@H]3C1 | – | Non-toxic | – | – | Non-toxic | > 200 µg/mL | Non-toxic | – | – | – | – | – | – | – | – | – | – | – |
| C=C(CO)[C@@H]1CC[C@@]2(C)OC3=C(C[C@@H]12)C(=O)[C@]1(O)CO[C@H]3C1 | – | Non-toxic | – | – | Non-toxic | > 200 µg/mL | Non-toxic | – | – | – | – | – | – | – | – | – | – | – |
| CC(C)(O)[C@@H]1CC[C@@]2(C)OC3=C(C[C@@H]12)C(=O)[C@]1(O)CO[C@H]3C1 | <0.46 | Non-toxic | <0.4 | 80 µg/mL | Non-toxic | > 200 µg/mL | Non-toxic | 67.7 µg/mL (≈ 220 µM) | > 100 µg/mL | 35.9 µg/mL (≈ 116 µM) | 52.1 µg/mL (≈ 169 µM) | 6.3 µg/mL | 0.32 | 15.5 µg/mL (≈ 50.3 µM) | – | – | – | – |
